Experimental findings from ChEMBL document CHEMBL1938337, “Discovery of novel, potent, and selective inhibitors of 3-phosphoinositide-dependent kinase (PDK1)” (J Med Chem, 2011) are described below.

Molecules are shown by their SMILES. In brackets after ≈: the same amount, converted by molar mass.

Data set [1] deals with T1, 3-phosphoinositide-dependent protein kinase 1 (Homo sapiens, UniProt O15530).
T1 sequence (O15530 whole entry): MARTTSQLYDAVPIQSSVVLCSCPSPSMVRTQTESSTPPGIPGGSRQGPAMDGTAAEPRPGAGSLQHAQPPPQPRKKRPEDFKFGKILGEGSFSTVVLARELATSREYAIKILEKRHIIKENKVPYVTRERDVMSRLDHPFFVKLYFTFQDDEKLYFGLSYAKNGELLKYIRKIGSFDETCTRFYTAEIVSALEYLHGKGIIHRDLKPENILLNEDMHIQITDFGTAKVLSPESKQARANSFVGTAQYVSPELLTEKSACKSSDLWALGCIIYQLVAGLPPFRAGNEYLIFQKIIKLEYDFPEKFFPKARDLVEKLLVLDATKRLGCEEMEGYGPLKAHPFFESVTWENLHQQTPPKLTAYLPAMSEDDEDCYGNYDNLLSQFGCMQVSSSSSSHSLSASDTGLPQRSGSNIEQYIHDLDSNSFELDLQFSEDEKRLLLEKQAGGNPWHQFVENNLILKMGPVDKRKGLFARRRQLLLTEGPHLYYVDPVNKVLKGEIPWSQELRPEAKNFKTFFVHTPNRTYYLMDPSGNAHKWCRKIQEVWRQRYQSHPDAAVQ
The experiment in a line: Inhibition of recombinant human His-tagged PDK1 catalytic domain using Ac-Sox-PKTFCGTPEYLAPEVRREPRILSEEEQEMFRDFDYIAD-NH2 as substrate by fluorescence-based spectrophotometry.

The target of data set [2] is Phosphatidylinositol 4,5-bisphosphate 3-kinase catalytic subunit alpha isoform (Mus musculus, UniProt P42337). Kind of data set: Inhibition of mouse PI3Kalpha after 30 mins by fluorescence polarization assay. A digest of the protocol: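 Mouse PI3Kα 0.5 nM with 30 μM PIP₂, 5 mM MgCl₂, 200 μM ATP, 30 min at room temperature (~22 °C); stopped with 10 mM EDTA. Then 3 min with detector mix of 480 nM GST-Grp1 PH domain and 12 nM TAMRA-PIP₃. Fluorescence polarization read in 50 mM Hepes pH 7.4, 150 mM NaCl, 5 mM DTT, 0.05% CHAPS. Duplicate points, nonlinear regression fit.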
Sequence of Phosphatidylinositol 4,5-bisphosphate 3-kinase catalytic subunit alpha isoform (P42337 whole entry, the tested form may be a part, canonical isoform): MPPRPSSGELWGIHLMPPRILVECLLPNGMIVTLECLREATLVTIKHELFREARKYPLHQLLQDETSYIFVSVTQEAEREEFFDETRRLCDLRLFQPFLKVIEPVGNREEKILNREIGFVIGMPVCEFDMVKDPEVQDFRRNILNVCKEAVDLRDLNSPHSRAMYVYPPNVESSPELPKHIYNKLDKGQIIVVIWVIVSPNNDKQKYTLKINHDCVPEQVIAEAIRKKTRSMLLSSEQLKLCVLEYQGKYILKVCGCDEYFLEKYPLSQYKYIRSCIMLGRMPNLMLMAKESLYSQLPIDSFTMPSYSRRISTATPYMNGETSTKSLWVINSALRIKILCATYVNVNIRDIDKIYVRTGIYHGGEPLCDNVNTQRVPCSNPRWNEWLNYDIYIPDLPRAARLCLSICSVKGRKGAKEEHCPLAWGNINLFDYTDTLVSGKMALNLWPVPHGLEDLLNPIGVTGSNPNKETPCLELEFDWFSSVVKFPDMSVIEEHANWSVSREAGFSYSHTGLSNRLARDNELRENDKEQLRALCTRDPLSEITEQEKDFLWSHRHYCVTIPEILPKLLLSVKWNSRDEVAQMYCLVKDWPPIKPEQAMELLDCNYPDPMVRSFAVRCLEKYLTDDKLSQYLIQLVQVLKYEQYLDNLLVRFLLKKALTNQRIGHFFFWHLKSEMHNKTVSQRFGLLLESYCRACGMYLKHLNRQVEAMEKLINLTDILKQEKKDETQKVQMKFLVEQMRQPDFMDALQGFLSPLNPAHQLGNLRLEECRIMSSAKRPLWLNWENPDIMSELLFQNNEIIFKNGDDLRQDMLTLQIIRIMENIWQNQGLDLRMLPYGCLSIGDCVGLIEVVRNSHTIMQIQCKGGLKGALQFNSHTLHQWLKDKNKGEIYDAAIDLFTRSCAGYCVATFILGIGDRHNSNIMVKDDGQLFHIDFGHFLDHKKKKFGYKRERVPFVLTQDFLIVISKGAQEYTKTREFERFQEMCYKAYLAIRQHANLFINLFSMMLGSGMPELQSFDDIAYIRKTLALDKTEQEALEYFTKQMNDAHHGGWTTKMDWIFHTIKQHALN
In general terms: Polarisation of emitted light reports the rotation of a fluorescent probe.

Data set [3] can be described thus: Solubility of the compound at pH 6.5. It counts as physicochemical. Conditions: buffer.
Data set [4] can be described thus: Passive permeability in canine kidney cells. Conditions: dog; read-out: permeability. Type of data set: ADME, cell-based, Canis lupus familiaris.
Data set [5] is described as follows: Clearance in human liver microsomes. Type of data set: ADME, Microsome. Conditions: read-out: CLH. (In general: Liver microsomes are a subcellular fraction often used to study metabolism.)
The nature of data set [6]: Inhibition of recombinant GST-tagged P70S6K using 5FAM-KRSRTRTDSYSAGQ-COOH as substrate by fluorescence based assay. Put shortly:
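GST-tagged P70S6K (a.a. 1-421) at 5 nM, 50 μM ATP, 5 μM 5FAM-peptide. Product separated from substrate by charge (electrophoretic mobility shift, −2500/−500 V). Duplicates, nonlinear regression fit.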

Data set [7] has as its target RAC-alpha serine/threonine-protein kinase (Homo sapiens, UniProt P31749). The experiment in a line: Inhibition of His-tagged AKT1 using 5FAM-GRPRTSSFAEGCONH2 as substrate by fluorescence based assay.
Data set [8] addresses Serine/threonine-protein kinase mTOR (Homo sapiens, UniProt P42345). The experiment in a line: Inhibition of GST-tagged mTOR assessed as phosphorylation at Thr46 in GFP-4E-BP1 substrate by TR-FRET assay. A digest of the protocol: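 GST-tagged mTOR (aa 1360-2549) at 1 nM, with 0.4 μM GFP-4E-BP1 and 40 μM ATP. Buffer: 50 mM Hepes pH 7.4, 10 mM MgCl2, 1 mM EGTA, 0.01% Tween-20, at about 22 °C. A terbium anti-phospho-Thr46 antibody was added at the end, and the read-out was TR-FRET. Duplicate data fitted by nonlinear regression. Concentrations are final.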

Data set [9] deals with CYP3A4 (Homo sapiens, UniProt P08684). Kind of data set: Inhibition of CYP3A4 at 3 uM. It counts as ADME.
Sequence of CYP3A4 (P08684 whole entry): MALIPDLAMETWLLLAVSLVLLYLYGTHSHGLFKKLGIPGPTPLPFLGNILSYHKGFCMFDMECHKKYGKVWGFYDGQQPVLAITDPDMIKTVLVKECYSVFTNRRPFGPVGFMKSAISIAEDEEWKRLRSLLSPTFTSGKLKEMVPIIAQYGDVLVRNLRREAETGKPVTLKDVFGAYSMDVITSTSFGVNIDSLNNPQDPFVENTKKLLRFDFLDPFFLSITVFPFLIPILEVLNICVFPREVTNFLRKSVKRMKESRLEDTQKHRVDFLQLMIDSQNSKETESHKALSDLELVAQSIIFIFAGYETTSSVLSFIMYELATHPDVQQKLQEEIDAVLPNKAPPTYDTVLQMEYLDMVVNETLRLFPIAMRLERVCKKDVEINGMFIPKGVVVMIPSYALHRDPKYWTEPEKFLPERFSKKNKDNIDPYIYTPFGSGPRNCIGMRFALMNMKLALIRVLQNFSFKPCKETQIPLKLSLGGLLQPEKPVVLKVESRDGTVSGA
For data set [10], the system named is CYP3A4 (Homo sapiens). The experiment in a line: Inhibition of CYP3A4 at 3 uM.
Data set [11] deals with CYP3A4 (Homo sapiens). The experiment in a line: Inhibition of CYP3A4 at 3 uM. The source holds these as a separate data set.
The subject of data set [12] is CYP3A4 (Homo sapiens). The experiment in a line: Inhibition of CYP3A4 at 3 uM. This is another data set of the same source.

Sequence of RAC-alpha serine/threonine-protein kinase (P31749 whole entry, the tested form may be a part): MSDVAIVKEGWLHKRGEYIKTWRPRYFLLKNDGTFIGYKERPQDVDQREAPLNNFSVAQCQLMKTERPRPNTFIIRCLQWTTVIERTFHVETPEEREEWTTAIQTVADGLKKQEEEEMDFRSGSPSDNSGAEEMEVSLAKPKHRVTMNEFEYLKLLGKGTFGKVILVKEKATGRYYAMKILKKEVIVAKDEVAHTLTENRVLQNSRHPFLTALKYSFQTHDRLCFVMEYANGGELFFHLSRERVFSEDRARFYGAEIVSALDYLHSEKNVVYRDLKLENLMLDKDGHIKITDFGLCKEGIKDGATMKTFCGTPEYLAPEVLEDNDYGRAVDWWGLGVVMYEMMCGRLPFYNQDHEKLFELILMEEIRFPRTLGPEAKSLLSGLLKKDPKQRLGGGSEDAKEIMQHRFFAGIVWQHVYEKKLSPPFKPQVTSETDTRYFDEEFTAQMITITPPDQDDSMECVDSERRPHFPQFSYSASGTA

For `CC(C)n1cc(C(=O)c2cncc(N[C@@H]3CCC[C@@H]3c3ccc(F)cc3)n2)c2c(N)ncnc21`, the Ki – broadly, a measure of affinity in units of concentration, obtained from inhibition or displacement – in data set [1] was 0.6 nM; in [2], 320 nM; in data set [6], 230 nM; in data set [7] it was 210 nM; in data set [8], 3900 nM. In addition, the solubility (usually how much of the substance goes into solution per volume) in [3] was found to be 6 µM (≈ 2.76 µg/mL). Further, the Papp in data set [4] came to 6 ×10⁻⁶ cm/s. In addition, the microsomal CLint in data set [5] was found to be 160 µL/min/mg.
With `CC(C)n1cc(C(=O)c2cncc(N[C@@H]3CNC[C@@H]3c3ccc(F)cc3)n2)c2c(N)ncnc21`, the Ki in [1] came to 2.5 nM; in [2], 370 nM; in [6], 11 nM; in data set [7], 10 nM; in data set [8], 1100 nM. The inhibition at 3 µM in data set [9], in data set [10], in [11] and in [12] was 27% in each case. This molecule gave a solubility in data set [3] of 480 µM (≈ 221 µg/mL). The Papp in data set [4] worked out at 2 ×10⁻⁶ cm/s. In addition, the microsomal CLint in data set [5] came out at 59 µL/min/mg.
With `CNc1cncc(C(=O)c2cn(C(C)C)c3ncnc(N)c23)n1`, the Ki in data set [1] worked out at 100 nM.
Consider `CC(C)n1cc(C(=O)c2cncc(N[C@@H]3COC[C@@H]3c3ccc(F)cc3)n2)c2c(N)ncnc21`, for which the Ki was found to be 570 nM in data set [2], 170 nM in data set [6], 260 nM in [7] and 500 nM in [8]. In data set [3], this molecule yielded a solubility of 23 µM (≈ 10.6 µg/mL). Further, the Papp in data set [4] was determined as 13 ×10⁻⁶ cm/s. Besides, the microsomal CLint in data set [5] was 160 µL/min/mg.
On to `CC(C)n1cc(C(=O)c2cncc(NCCc3cccnc3)n2)c2c(N)ncnc21`, for which the inhibition constant Ki in [2] came out at 250 nM.
As for `CC(C)n1cc(C(=O)c2cncc(N[C@@H]3CCN[C@@H]3c3ccc(F)cc3)n2)c2c(N)ncnc21`, the Ki in data set [1] came to 1 nM; in data set [2], 150 nM; in data set [6], 120 nM; in [7], 100 nM; in [8], 2100 nM. The same molecule gave a solubility in [3] of 520 µM (≈ 239 µg/mL). Also, in data set [4], the Papp is 5 ×10⁻⁶ cm/s. In addition, in data set [5], the microsomal CLint worked out at 92 µL/min/mg.
As to `CC(C)n1cc(C(=O)c2cncc(N[C@@H]3CCC[C@@H]3c3ccccc3)n2)c2c(N)ncnc21`, the figures for the Ki in [1] and in data set [2] were 2 nM and 130 nM, respectively.
`CC(C)n1cc(C(=O)c2cncc(N[C@@H]3CCO[C@@H]3c3ccc(F)cc3)n2)c2c(N)ncnc21`: the inhibition constant Ki in data set [1] is 1.3 nM; in data set [2], 430 nM; in [6] it was 61 nM; in [7], 230 nM; in data set [8], 3900 nM. Moreover, the concentration in solution in data set [3] (solubility) came to 120 µM (≈ 55.4 µg/mL). Besides, in data set [4], the Papp was found to be 13 ×10⁻⁶ cm/s. The microsomal CLint in data set [5] turned out to be 220 µL/min/mg.
Turning to `CC(C)n1cc(C(=O)c2cncc(N(C)[C@@H]3CCC[C@@H]3c3ccc(F)cc3)n2)c2c(N)ncnc21`, the inhibitory constant (Ki) was determined as 0.9 nM in data set [1] and 650 nM in [2].
